Data published in BindingDB's records for doi:10.1016/j.bmc.2009.05.079 (Universidad De Valencia, 2009).

Target: D(2) dopamine receptor (Rattus norvegicus, UniProt P61169)
Assay: Displacement of [3H]raclopride from dopamine D2 receptor in Wistar rat striatal membrane by liquid scintillation counting
How it was run: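 Female Wistar rat striatal membranes were washed at 49,000g and resuspended in Tris-ions buffer, pH 7.4. [3H]-raclopride displacement was read by filtration, cold-buffer washes and scintillation counting. Ki was derived using KD 1,25 nM; 3–6 independent determinations in duplicate, mean SEM.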

Chain of D(2) dopamine receptor (P61169 whole entry): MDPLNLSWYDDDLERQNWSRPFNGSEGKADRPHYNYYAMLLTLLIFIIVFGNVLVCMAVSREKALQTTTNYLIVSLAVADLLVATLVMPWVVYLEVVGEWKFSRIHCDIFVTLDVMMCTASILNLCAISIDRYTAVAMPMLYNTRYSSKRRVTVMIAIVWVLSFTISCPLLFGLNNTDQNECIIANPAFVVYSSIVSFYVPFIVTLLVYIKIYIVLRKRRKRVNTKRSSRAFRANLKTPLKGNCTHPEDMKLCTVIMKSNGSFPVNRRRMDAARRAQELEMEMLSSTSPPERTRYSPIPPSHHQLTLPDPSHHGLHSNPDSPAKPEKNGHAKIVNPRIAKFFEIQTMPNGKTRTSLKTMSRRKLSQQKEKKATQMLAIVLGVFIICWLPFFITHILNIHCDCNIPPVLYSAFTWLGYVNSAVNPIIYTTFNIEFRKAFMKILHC

With `CCCCC1NCCc2cc(Cl)c(O)cc21` (stereo unspecified) [1-Butyl-6-chloro-7-hydroxy-1,2,3,4-tetrahydroisoquinoline] the Ki was 76 nM.
